Experiments:
[1] = Partition coefficient (logD7.4); format: physicochemical; conditions: octanol/water, pH 7.4
How it was run: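 Shake-flask used a 100:1 or 1:100 phase ratio, 1 h stirring, centrifugation, and aqueous absorbance, repeated at least four times. Fe complexes were made at 10:1 ligand:Fe (10^-3/10^-4 M) and read at 460 nm. Reported as mean ± SD.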

Rattus norvegicus [2] = experiment: The amount iron excretion in the bile duct-cannulated rats when iron chelator administered subcutaneously at dose 142 mg/kg; format: functional; conditions: route subcutaneous
How it was run: (§1)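 Non-iron-overloaded male Fischer rats (200–240 g) with bile-duct cannulas in metabolic cages. Control bile/urine was collected for 3 h; chelator was then given subcutaneously or by gavage. Bile was collected in 3-h fractions over 24 h, plus 24-h urine. Iron was measured by bathophenanthroline colorimetry (TCA/HCl, 65 °C 4 h, A535) against iron standards after blank subtraction.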

Rattus norvegicus [3] = experiment: The amount iron excretion in the bile duct-cannulated rats when iron chelator administered orally at dose 142 mg/kg; format: functional; conditions: route oral; how it was run: as §1
[4] = Compound was determined for their affinity constants(log K2) with Fe(III) complex.; format: ADME
How it was run: (§2)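 Stepwise constants K1, K2 and K3 came from simultaneous spectrophotometric/potentiometric pH titrations of ligand with iron(III). Parameters were obtained by global optimization over titrations at several ligand and iron(III) concentrations, using the Fe3+/L− stepwise model (FeL2+, FeL2+, FeL3).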

[5] = Compound was determined for their affinity constants(log K3) with Fe(III) complex.; format: ADME; how it was run: as §2
[6] = Compound was tested for equilibrium constants (pKa3) of the (carboxyalkyl) pyridinone corresponds to the […] function potentiometrically; format: physicochemical; conditions: read-out: pKa3
How it was run: (§3)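 Potentiometric titration in 0.1 M KCl (25 mL), acidified with 0.2 M HCl and titrated with 0.2 M KOH in 0.01-mL increments. Run at 25 ± 0.5 °C under argon, with the electrode zero set by a blank titration (Gran's plot). Data were fitted with TITRFIT; pKa accuracy ±0.02 pH unit.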

[7] = Compound was tested for equilibrium constants (pKa1) spectrophotometrically.; format: physicochemical; conditions: read-out: pKa1
How it was run: (§4)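 The UV/vis spectrum was recorded alongside each potentiometric titration step: 0.1 M KCl, HCl-acidified, titrated with 0.2 M KOH at 25 ± 0.5 °C under argon. Spectral data were fitted with TITRFIT (modified NONLIN) to give pKa, accurate to ±0.02 pH unit.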

[8] = Compound was tested for equilibrium constants (pKa3) of the (carboxyalkyl) pyridinone corresponds to the […] function spectrophotometrically..; format: physicochemical; conditions: read-out: pKa3; how it was run: as §4
[9] = Spectrophotometric values of pKa2 and pKa3
[10] = Compound was determined for their affinity constants(log K1) with Fe(III) complex.; format: ADME
How it was run: (§5)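 Stepwise Fe(III) stability constants (K1, K2, K3) came from simultaneous spectrophotometric/potentiometric pH titrations of ligand with iron(III) at several ligand and Fe(III) concentrations. Parameters were fitted by global optimization, and spectra were followed across pH.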

[11] = Potentiometric values of pKa2 and pKa3
[12] = Compound was determined for their EDTA competition value(log beta3) of affinity constants.; format: ADME
How it was run: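 Spectrophotometric competition against EDTA on an automated titration system. The iron(III) complex was prepared at 5:1 ligand:Fe molar ratio in 0.1 M MOPS, pH 7.4, then titrated with EDTA. Spectral data were fitted in COMPT1 to give log β3, accurate to ±0.02 log unit.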

[13] = Compound was tested for equilibrium constants (pKa1) potentiometrically; format: physicochemical; conditions: read-out: pKa1; how it was run: as §3
Rattus norvegicus [14] = experiment: The amount iron excretion in the bile duct-cannulated rats when iron chelator administered orally at dose 132 mg/kg; format: functional; conditions: route oral; how it was run: as §1
Rattus norvegicus [15] = experiment: The amount iron excretion in the bile duct-cannulated rats when iron chelator administered subcutaneously at dose 132 mg/kg; format: functional; conditions: route subcutaneous; how it was run: as §1
[16] = Compound was tested for equilibrium constants (pKa2) of the (hydroxyalkyl)pyridinone corresponds to the 3-hydroxy function spectrophotometrically..
[17] = Compound was tested for equilibrium constants (pKa2) of the (hydroxyalkyl)pyridinone corresponds to the 3-hydroxy function potentiometrically
Rattus norvegicus [18] = experiment: The dose of the iron chelator administered in the bile duct-cannulated rats.; format: functional; how it was run: as §1
Rattus norvegicus [19] = experiment: The amount iron excretion in the bile duct-cannulated rats when iron chelator administered orally.; format: functional; how it was run: as §1
Rattus norvegicus [20] = experiment: The amount iron excretion in the bile duct-cannulated rats when iron chelator administered subcutaneously.; format: functional; how it was run: as §1
Rattus norvegicus [21] = experiment: The amount iron excretion in the bile duct-cannulated rats when iron chelator administered orally at dose 122 mg/kg; format: functional; conditions: route oral; how it was run: as §1
Rattus norvegicus [22] = experiment: The amount iron excretion in the bile duct-cannulated rats when iron chelator administered subcutaneously at dose 122 mg/kg; format: functional; conditions: route subcutaneous; how it was run: as §1
Rattus norvegicus [23] = experiment: The amount iron excretion in the bile duct-cannulated rats when iron chelator administered orally at dose 100 mg/kg; format: functional; conditions: route oral
How it was run: (§6)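 Male Fischer rats (200–240 g), non-iron-overloaded and bile duct-cannulated, were kept in metabolic cages. Control bile and urine were collected for 3 h, then compound was given (subcutaneously or by gavage). Bile was collected at 3-h intervals over 24 h, with urine pooled over 24 h. Buprenorphine was given for analgesia. Iron was read by bathophenanthroline colorimetry (535 nm) after acid digestion (65 °C, 4 h) against iron standards.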

Rattus norvegicus [24] = experiment: The amount iron excretion in the bile duct-cannulated rats when iron chelator administered subcutaneously at dose 100 mg/kg; format: functional; conditions: route subcutaneous; how it was run: as §6
[25] = Compound was determined for their affinity constants(log K2) with Fe(III) complex; format: ADME; how it was run: as §5

## CCOC(Cn1ccc(=O)c(O)c1C)OCC
[1]
  logD: 0.21

## CNC(=O)CCn1ccc(=O)c(O)c1C
[1]
  logD: -1.15

## Cc1c(O)c(=O)ccn1C(CO)CO
[1]
  logD: -1.7

## CNC(=O)CCCn1ccc(=O)c(O)c1C
[1]
  logD: -1.08

## CCc1c(O)c(=O)ccn1CCCO
Rattus norvegicus [2]
  Iron excretion: 634 µg/kg
Rattus norvegicus [3]
  Iron excretion: 265 µg/kg
[1]
  logD: -0.32

## COC(Cn1ccc(=O)c(O)c1C)OC
[1]
  logD: -0.46

## Cc1c(O)c(=O)ccn1CC(C)(C)O
[1]
  logD: -0.77

## C=CCn1ccc(=O)c(O)c1CC
[1]
  logD: 0.47

## CCc1c(O)c(=O)ccn1CCC(=O)O
[4]
  Log K2: 11.4
[5]
  Log K3: 7.9
[6]
  pKa: 9.89
[7]
  pKa: 3.22
[8]
  pKa: 9.91
[9]
  pKa: 9.91
[10]
  Log K1: 16.6
[11]
  pKa: 9.89
[1]
  logD: -1.6
[12]
  Log beta3: 37
[13]
  pKa: 3.12

## COC(=O)CCn1ccc(=O)c(O)c1C
[1]
  logD: -0.77

## CCc1c(O)c(=O)ccn1CCCC(=O)O
[6]
  pKa: 9.89
[7]
  pKa: 3.42
[8]
  pKa: 9.99
[9]
  pKa: 9.99
[11]
  pKa: 9.89
[1]
  logD: -1.38
[13]
  pKa: 3.21

## Cc1nccc(O)c1O
[1]
  logD: -0.5

## CCc1c(O)c(=O)ccn1CCO
Rattus norvegicus [14]
  Iron excretion: 819 µg/kg
[4]
  Log K2: 11.6
[5]
  Log K3: 9.4
[7]
  pKa: 3.34
Rattus norvegicus [15]
  Iron excretion: 698 µg/kg
[16]
  pKa: 9.75
[9]
  pKa: 9.75
[10]
  Log K1: 15.7
[11]
  pKa: 9.77
[1]
  logD: -0.66
[17]
  pKa: 9.77
[12]
  Log beta3: 36.8
[13]
  pKa: 3.31

## Cc1c(O)c(=O)ccn1C(C)C
[1]
  logD: 0.05

## CCNC(=O)CCn1ccc(=O)c(O)c1C
[1]
  logD: -0.82

## CCOCCCn1ccc(=O)c(O)c1C
[1]
  logD: 0.12

## COCCn1ccc(=O)c(O)c1C
[1]
  logD: -0.41

## Cc1c(O)c(=O)ccn1CCN
[1]
  logD: -1.55

## C=CCn1ccc(=O)c(O)c1C
[1]
  logD: 0.03

## CCOC(=O)CCn1ccc(=O)c(O)c1C
[1]
  logD: -0.24

## Cc1c(O)c(=O)ccn1CC(O)CO (stereo unspecified)
Rattus norvegicus [18]
  Dose: 143 mg/kg
Rattus norvegicus [19]
  Iron excretion: 104 µg/kg
Rattus norvegicus [20]
  Iron excretion: 142 µg/kg

## Cc1c(O)c(=O)ccn1CC(C)C
[1]
  logD: 0.65

## CCn1ccc(=O)c(O)c1C
[1]
  logD: -0.31

## CCc1c(O)c(=O)ccn1CCCCO
[1]
  logD: -0.28

## CCCCCn1ccc(=O)c(O)c1C
[1]
  logD: 1.24

## CCCCn1ccc(=O)c(O)c1C
[1]
  logD: 0.7

## Cc1c(O)c(=O)ccn1CCCO
Rattus norvegicus [14]
  Iron excretion: 414 µg/kg
Rattus norvegicus [15]
  Iron excretion: 383 µg/kg
[1]
  logD: […]

## CCc1c(O)c(=O)ccn1CC
[1]
  logD: 0.23

## CCCCCCn1ccc(=O)c(O)c1C
[1]
  logD: 1.89

## CCc1nccc(O)c1O
[1]
  logD: 0.05

## CCc1c(O)c(=O)ccn1CCOC
[1]
  logD: 0.04

## CCOCCCn1ccc(=O)c(O)c1CC
[1]
  logD: 0.72

## CCCn1ccc(=O)c(O)c1CC
[1]
  logD: 0.7

## CCCNC(=O)CCn1ccc(=O)c(O)c1C
[1]
  logD: -0.4

## COCC(C)n1ccc(=O)c(O)c1C (stereo unspecified)
[1]
  logD: -0.26

## Cc1c(O)c(=O)ccn1CCCCO
[1]
  logD: -0.75

## Cc1c(O)c(=O)ccn1CCO
[7]
  pKa: 3.43
[16]
  pKa: 9.72
[9]
  pKa: 9.72
Rattus norvegicus [21]
  Iron excretion: 272 µg/kg
Rattus norvegicus [22]
  Iron excretion: 353 µg/kg
[11]
  pKa: 9.65
[1]
  logD: -1.1
[17]
  pKa: 9.65
[13]
  pKa: 3.44

## Cc1c(O)c(=O)ccn1CCCC(=O)O
[1]
  logD: -2.75

## CCN(C)C(=O)CCn1ccc(=O)c(O)c1C
[1]
  logD: -0.66

## CCN(CC)C(=O)CCn1ccc(=O)c(O)c1C
[1]
  logD: -0.36

## Cc1c(O)c(=O)ccn1CCC(=O)N(C)C
[1]
  logD: -1

## CCc1c(O)c(=O)ccn1C(C)C
[1]
  logD: 0.73

## Cc1c(O)c(=O)ccn1CCC(=O)O
[6]
  pKa: 9.49
[7]
  pKa: 3.19
[8]
  pKa: 9.51
[9]
  pKa: 9.51
[11]
  pKa: 9.49
[1]
  logD: -2.92
[13]
  pKa: 3.1

## Cc1c(O)c(=O)ccn1CCC(=O)NC(C)C
[1]
  logD: -0.47

## CCCCn1ccc(=O)c(O)c1CC
[1]
  logD: 1.22

## CCc1c(O)c(=O)ccn1C
[1]
  logD: -0.21

## Cc1c(O)c(=O)ccn1C [DEFERIPRONE]
Rattus norvegicus [23]
  Iron excretion: 351 µg/kg
[5]
  Log K3: 9.8
[9]
  pKa: 9.64
[10]
  Log K1: 14.9
Rattus norvegicus [24]
  Iron excretion: 292 µg/kg
[1]
  logD: -0.77
[25]
  Log K2: 12.2

Reference: ChEMBL document CHEMBL1131072, “Synthesis, physicochemical properties, and evaluation of N-substituted-2-alkyl-3-hydroxy-4(1H)-pyridinones” (J Med Chem, 1998)
